Test results: ChEMBL document CHEMBL1128471, “Reversible inhibitors of the gastric (H+/K+)-ATPase. 4. Identification of an inhibitor with an intermediate duration of action” (J Med Chem, 1995)
pIC50: −log10 of the molar value. Each block holds one molecule with its values, some of them ahead of it.

Columns and labels:
[1] = molecular target: T1, Potassium-transporting ATPase (Sus scrofa) (UniProt P18434+P19156); assay: Inhibition of K+ -stimulated gastric ATPase activity was measured using lyophilized gastric vesicles at pH 7 at 10; assay type: tissue-based; details: Stomach; concentration not given here
How it was run: (§1)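 K+-stimulated ATPase activity was measured in lyophilized (permeabilized) gastric vesicles at pH 7. The value is an IC50, or percent inhibition at the stated concentration where no IC50 could be determined.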

[2] = molecular target: T2, Potassium-transporting ATPase (Rattus norvegicus) (UniProt P09626+P18598); assay: Inhibition of pentagastrin-stimulated gastric acid secretion at a single dose of 10 umol/kg.; assay type: functional; details: Stomach
How it was run: (§2)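 Anesthetized, lumen-perfused rats were given pentagastrin to stimulate gastric acid secretion, and compounds were given iv. The value is an ED50 (µmol/kg iv) with 95% confidence limits, or percent inhibition ± SEM at a single 10 µmol/kg iv dose.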

[3] = molecular target: Potassium-transporting ATPase (Sus scrofa, UniProt P19156); assay: (§3) Inhibition of K+ -stimulated gastric ATPase activity was measured using lyophilized gastric vesicles at pH 7; assay type: tissue-based, Stomach; how it was run: as §1
Sequence of Potassium-transporting ATPase (Sus scrofa, UniProt P19156) (P18434 whole entry): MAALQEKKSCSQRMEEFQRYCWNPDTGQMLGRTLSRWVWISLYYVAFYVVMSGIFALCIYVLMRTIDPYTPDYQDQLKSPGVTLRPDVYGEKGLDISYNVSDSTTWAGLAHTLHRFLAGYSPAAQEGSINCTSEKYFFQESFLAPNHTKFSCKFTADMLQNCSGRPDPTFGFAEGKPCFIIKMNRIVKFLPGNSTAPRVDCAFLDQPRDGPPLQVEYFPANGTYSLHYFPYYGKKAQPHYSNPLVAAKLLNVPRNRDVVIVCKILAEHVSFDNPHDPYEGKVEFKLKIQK
Sequence of Potassium-transporting ATPase (Sus scrofa, UniProt P19156) (P19156 whole entry): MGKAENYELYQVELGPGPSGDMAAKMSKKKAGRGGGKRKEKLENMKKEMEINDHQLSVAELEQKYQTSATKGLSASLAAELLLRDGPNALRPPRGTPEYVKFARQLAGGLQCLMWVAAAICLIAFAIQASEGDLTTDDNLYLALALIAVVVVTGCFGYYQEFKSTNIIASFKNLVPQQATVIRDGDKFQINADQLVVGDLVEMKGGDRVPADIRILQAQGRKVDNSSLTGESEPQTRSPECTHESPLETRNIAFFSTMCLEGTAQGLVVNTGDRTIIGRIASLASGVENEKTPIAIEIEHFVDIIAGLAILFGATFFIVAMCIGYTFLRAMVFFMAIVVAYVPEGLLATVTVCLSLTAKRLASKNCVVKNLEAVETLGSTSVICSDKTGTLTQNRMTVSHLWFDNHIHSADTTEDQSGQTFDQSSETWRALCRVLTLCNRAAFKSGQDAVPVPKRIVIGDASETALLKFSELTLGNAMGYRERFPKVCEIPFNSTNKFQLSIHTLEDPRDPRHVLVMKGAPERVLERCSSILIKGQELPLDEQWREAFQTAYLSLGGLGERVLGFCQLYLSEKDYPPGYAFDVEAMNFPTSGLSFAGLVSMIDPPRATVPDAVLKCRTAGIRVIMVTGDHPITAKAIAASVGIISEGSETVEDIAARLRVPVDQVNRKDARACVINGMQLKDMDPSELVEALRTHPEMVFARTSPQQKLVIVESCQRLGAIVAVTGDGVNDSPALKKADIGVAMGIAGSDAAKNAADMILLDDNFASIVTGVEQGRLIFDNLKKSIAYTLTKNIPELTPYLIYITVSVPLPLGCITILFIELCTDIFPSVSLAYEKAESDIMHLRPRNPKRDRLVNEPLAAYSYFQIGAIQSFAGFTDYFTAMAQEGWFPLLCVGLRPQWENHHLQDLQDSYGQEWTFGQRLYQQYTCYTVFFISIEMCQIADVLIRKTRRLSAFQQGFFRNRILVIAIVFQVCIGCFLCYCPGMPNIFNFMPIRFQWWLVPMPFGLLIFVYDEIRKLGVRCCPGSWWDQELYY

Canis familiaris [4] = assay: Mean percent peak inhibition of histamine-stimulated gastric acid secretion in the heidenhain pouch dog following a single dose of 1 umol/kg through iv administration.; assay type: functional; details: Canis lupus familiaris, Stomach
Rattus norvegicus [5] = assay: Inhibition of pentagastrin-stimulated gastric acid secretion in the anesthetized rat, ED50 (umol/kg iv) with 95% confidence limits.; assay type: functional; details: Stomach; how it was run: as §2
Canis familiaris [6] = assay: Mean percent peak inhibition of histamine-stimulated gastric acid secretion in the heidenhain pouch dog following a single dose of 4 umol/kg through oral administration.; assay type: functional; details: Canis lupus familiaris, Stomach
[7] = molecular target: T1, Potassium-transporting ATPase (Sus scrofa); assay: as §3; assay type: tissue-based; details: Stomach; concentration not given here; how it was run: as §1
Rattus norvegicus [8] = assay: Inhibition of pentagastrin-stimulated gastric acid secretion in the anesthetized rat at a single dose of 10 umol/kg iv; Insoluble; assay type: functional, organism-based; details: Stomach; how it was run: as §2
[9] = molecular target: T1, Potassium-transporting ATPase (Sus scrofa); assay: Inhibition of K+ -stimulated gastric ATPase activity was measured using lyophilized gastric vesicles at pH 7 at 100; assay type: tissue-based; details: Stomach; concentration not given here; how it was run: as §1
[10] = molecular target: T1, Potassium-transporting ATPase (Sus scrofa); assay: as §3; assay type: tissue-based; set-up: concentration or dose not given beside the values; details: Stomach; concentration not given here; how it was run: as §1
[11] = molecular target: T2, Potassium-transporting ATPase (Rattus norvegicus); assay: (§4) Inhibition of pentagastrin-stimulated gastric acid secretion in the anesthetized rat after iv administration; assay type: functional, organism-based; details: Stomach; how it was run: as §2
[12] = molecular target: T3, Potassium-transporting ATPase (Sus scrofa, UniProt P18434+P19156); assay: as §3; assay type: tissue-based, Stomach; how it was run: as §1
T3 sequence (P18434 whole entry): as the sequence (P18434 whole entry) above
T3 sequence (P19156 whole entry): as the sequence (P19156 whole entry) above

[13] = molecular target: T3, Potassium-transporting ATPase; assay: Inhibition of K+ -stimulated gastric ATPase activity was measured using lyophilized gastric vesicles at pH 7; Insoluble; assay type: tissue-based, Stomach
Rattus norvegicus [14] = assay: as §4; assay type: functional, Stomach; how it was run: as §2

SMILES: CCCC(=O)c1cnc2cc(OC)ccc2c1Nc1ccccc1C
inhibition [1]: 41% | inhibition [2]: 28%

SMILES: CCCC(=O)c1cnc2c(C3CO3)cccc2c1Nc1ccccc1C (stereo not drawn)
pIC50 [3]: 5.52 | inhibition in vivo at 1 µmol/kg (Canis familiaris [4]): 53% | ED50 (Rattus norvegicus [5]): 3.1 µmol/kg

SMILES: CCCC(=O)c1cnc2c(C(=O)O)cccc2c1Nc1ccccc1C
inhibition (Rattus norvegicus [8]): Insoluble | pIC50 [3]: 5.23

SMILES: CCCC(=O)c1cnc2cc(CO)ccc2c1Nc1ccccc1C
inhibition [9]: 44%

SMILES: CCCC(=O)c1cnc2c(OC)cccc2c1Nc1c(C)ccc(O)c1C
inhibition [10]: 35% | inhibition in vivo at 1 µmol/kg (Canis familiaris [4]): 36% | ED50 [11]: 5.6 µmol/kg

SMILES: CCCC(=O)c1cnc2ccc(-c3ccccc3)cc2c1Nc1ccccc1C
inhibition [1]: 35% | inhibition (Rattus norvegicus [8]): Insoluble

SMILES: CCCC(=O)c1cnc2c(C3OC3CO)cccc2c1Nc1ccccc1C (stereo in doubt; 29a)
pIC50 [12]: 5.51

SMILES: CCCC(=O)c1cnc2c(OC)cccc2c1Nc1cc(C)c(O)c(C)c1
IC50 [13]: Insoluble

The next lines start with results.

inhibition [7]: 44%
SMILES: CCCC(=O)c1cnc2c(OC)cccc2c1Nc1ccc(OC(=O)C(C)C)cc1C
inhibition in vivo at 4 µmol/kg (Canis familiaris [6]): 25%

inhibition [2]: 29% | inhibition [10]: 53%
SMILES: CCCC(=O)c1cnc2c(C)cccc2c1Nc1ccccc1F

inhibition [7]: 17%
SMILES: CCCC(=O)c1cnc2c(OC)cccc2c1Nc1ccc([N+](=O)[O-])cc1C

inhibition [2]: 28% | inhibition [10]: 29%
SMILES: CCCC(=O)c1cnc2c(C)cccc2c1Nc1cc(OC)ccc1OC

inhibition [7]: 25%
SMILES: CCCC(=O)c1cnc2c(OC)cccc2c1Nc1ccc(OC(C)=O)cc1C
inhibition in vivo at 4 µmol/kg (Canis familiaris [6]): 44%

pIC50 [3]: 5.70
SMILES: CCC(=O)c1cnc2c(OCCOC)cccc2c1Nc1ccc(F)cc1C
inhibition in vivo at 4 µmol/kg (Canis familiaris [6]): 94% | Inhibition (Rattus norvegicus [14]): 70% | inhibition in vivo at 1 µmol/kg (Canis familiaris [4]): 36%
